Active and inactive are the calls of the source. The rule behind the calls is not given here. Where a SMILES comes first, the peptide text is derived from it.
How the values were obtained:
Neuropilin-1 [1] = target: T1, Neuropilin-1 (Homo sapiens, UniProt O14786); test: Displacement of [125I]VEGF-A from human NRP1 expressed in pig aortic endothelial cells at 100 uM; assay type: cell-based; settings: Endothelial cell
In short: (§1)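 PAE cells stably expressing NRP1 (Ham's F12, 10% FBS, hygromycin B) grown to confluence. Compounds at 0.1−100 μM (single-point inhibition read at 100 μM) were added, then 0.1 nM 125I-VEGF-A165. Nonspecific binding was taken with 100-fold excess unlabeled VEGF. IC50 came from competition curves; three independent experiments, triplicate per concentration, mean ± SEM.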

Neuropilin-1 [2] = target: T1, Neuropilin-1; test: Displacement of [125I]VEGF-A from human NRP1 expressed in pig aortic endothelial cells; assay type: cell-based, Endothelial cell; in short: as §1
[3] = target: Vascular endothelial growth factor receptor 1 (Homo sapiens) (UniProt P17948); test: Displacement of biotinylated-[…] from human VEGFR1 expressed in human A549 cells; assay type: cell-based
Sequence of Vascular endothelial growth factor receptor 1 (Homo sapiens) (P17948 whole entry): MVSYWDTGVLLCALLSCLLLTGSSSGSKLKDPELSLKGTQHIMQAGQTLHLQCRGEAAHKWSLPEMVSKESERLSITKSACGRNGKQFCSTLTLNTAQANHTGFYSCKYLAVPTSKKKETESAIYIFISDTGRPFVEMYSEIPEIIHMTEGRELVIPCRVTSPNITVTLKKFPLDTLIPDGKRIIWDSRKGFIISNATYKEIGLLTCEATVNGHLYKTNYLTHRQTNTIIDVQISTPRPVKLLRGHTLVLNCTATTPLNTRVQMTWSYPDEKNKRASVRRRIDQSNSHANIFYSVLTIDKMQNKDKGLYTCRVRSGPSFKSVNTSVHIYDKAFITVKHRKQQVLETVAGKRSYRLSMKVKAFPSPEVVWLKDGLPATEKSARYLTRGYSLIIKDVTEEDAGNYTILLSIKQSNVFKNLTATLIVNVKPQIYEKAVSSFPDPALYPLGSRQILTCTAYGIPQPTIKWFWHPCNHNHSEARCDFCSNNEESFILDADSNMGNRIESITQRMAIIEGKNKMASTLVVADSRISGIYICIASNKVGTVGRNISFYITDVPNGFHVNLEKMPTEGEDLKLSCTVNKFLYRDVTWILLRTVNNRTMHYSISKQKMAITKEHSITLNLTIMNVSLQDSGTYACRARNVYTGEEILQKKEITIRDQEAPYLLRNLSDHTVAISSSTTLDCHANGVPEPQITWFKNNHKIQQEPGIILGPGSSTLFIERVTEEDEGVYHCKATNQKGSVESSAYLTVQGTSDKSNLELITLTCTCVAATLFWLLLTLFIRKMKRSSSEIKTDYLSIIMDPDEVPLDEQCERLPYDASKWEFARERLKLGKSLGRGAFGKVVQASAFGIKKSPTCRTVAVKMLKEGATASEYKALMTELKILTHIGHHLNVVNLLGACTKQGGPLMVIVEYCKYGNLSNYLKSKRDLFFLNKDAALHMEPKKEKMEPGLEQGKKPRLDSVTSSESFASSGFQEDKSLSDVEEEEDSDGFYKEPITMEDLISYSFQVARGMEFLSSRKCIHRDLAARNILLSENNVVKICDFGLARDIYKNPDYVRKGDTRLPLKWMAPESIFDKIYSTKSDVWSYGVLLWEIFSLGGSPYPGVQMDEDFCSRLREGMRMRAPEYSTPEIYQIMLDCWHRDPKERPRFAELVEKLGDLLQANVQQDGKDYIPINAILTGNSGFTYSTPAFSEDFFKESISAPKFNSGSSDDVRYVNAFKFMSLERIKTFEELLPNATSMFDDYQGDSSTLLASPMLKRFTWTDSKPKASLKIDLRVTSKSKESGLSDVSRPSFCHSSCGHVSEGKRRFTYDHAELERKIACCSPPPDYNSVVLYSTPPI

HUVEC = test: Inhibition of VEGF-A-induced chemotaxis in HUVEC assessed as reduction in cell migration; assay type: functional, cell-based; settings: Homo sapiens
In short: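 HUVECs in EBM/0.1% BSA were pretreated 30 min with compound or DMSO, and 1.5 × 10^5 cells were loaded into collagen I-coated 8 μm-pore transwell inserts. Cells migrated toward 25 ng/mL VEGF or medium control for 4 h at 37 °C. Migrated cells were stained and counted in four fields at ×100. Three experiments in duplicate, mean ± SEM.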

[4] = target: Vascular endothelial growth factor receptor 2 (Homo sapiens) (UniProt P35968); test: Inhibition of VEGF-A-induced VEGFR2 phosphorylation in HUVEC at 100 uM by ELISA; assay type: cell-based
Sequence of Vascular endothelial growth factor receptor 2 (Homo sapiens) (P35968 whole entry): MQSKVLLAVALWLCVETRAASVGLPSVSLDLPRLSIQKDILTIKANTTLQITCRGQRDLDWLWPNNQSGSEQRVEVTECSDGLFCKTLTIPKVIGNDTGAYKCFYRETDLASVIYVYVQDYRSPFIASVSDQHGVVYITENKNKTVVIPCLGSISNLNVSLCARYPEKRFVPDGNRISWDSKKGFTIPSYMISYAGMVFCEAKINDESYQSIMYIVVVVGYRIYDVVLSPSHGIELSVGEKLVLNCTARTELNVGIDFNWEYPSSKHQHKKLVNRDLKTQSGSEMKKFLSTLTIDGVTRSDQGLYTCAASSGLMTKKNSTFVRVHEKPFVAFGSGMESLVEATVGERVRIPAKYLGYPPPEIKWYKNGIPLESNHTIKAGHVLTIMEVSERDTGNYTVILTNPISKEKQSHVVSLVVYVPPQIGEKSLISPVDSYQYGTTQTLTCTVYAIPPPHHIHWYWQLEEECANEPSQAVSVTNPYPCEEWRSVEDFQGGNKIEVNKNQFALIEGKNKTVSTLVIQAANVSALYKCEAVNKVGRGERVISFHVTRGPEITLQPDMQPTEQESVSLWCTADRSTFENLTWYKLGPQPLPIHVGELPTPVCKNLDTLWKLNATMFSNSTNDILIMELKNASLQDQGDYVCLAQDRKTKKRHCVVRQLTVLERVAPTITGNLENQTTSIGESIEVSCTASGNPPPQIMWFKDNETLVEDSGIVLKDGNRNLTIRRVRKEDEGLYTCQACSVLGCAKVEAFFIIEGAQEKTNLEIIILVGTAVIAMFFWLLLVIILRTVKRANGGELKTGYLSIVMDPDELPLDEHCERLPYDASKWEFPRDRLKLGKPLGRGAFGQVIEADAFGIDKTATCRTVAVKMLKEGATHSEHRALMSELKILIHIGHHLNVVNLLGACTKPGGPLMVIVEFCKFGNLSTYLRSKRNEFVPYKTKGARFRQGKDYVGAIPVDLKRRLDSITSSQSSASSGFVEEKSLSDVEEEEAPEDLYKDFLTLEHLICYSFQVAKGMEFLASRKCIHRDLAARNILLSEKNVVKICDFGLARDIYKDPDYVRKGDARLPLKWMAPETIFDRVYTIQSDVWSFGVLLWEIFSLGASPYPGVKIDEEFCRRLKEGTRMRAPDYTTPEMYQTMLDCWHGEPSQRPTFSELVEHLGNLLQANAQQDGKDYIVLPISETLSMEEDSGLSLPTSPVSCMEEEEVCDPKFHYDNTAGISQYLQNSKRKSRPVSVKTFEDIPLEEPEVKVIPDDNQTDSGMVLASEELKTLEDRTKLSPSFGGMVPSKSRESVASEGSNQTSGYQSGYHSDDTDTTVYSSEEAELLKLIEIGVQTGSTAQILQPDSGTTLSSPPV
In short: (§2)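 Confluent HUVECs were pretreated 30 min with compound or DMSO vehicle, then stimulated with or without 25 ng/mL VEGF-A165 for 5 min at 37 °C. Tyr1175-phosphorylated and total VEGFR2 in lysates were measured by sandwich ELISA kits. Three independent experiments in duplicate, mean ± SEM.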

Neuropilin-1 [5] = target: T1, Neuropilin-1; test: Displacement of […] from human NRP1 expressed in human DU145 cells; assay type: cell-based, DU-145
[6] = target: Vascular endothelial growth factor receptor 2 (Homo sapiens) (UniProt P35968); test: Displacement of biotinylated-[…] from human VEGFR2 expressed in human DU145 cells; assay type: cell-based; settings: DU-145
[7] = target: Vascular endothelial growth factor receptor 2 (Homo sapiens) (UniProt P35968); test: Inhibition of VEGF-A-induced VEGFR2 phosphorylation in HUVEC by ELISA; assay type: cell-based; in short: as §2
[8] = target: Vascular endothelial growth factor receptor 2 (Homo sapiens) (UniProt P35968); test: Displacement of biotinylated-[…] from human VEGFR2 expressed in human A549 cells; assay type: cell-based
Neuropilin-1 [9] = target: T1, Neuropilin-1; test: Displacement of biotinylated-[…] from human NRP1 expressed in HUVEC; assay type: cell-based
Neuropilin-1 [10] = target: T1, Neuropilin-1; test: Displacement of [125I]VEGF-A from human NRP1 expressed in human A549 cells; assay type: cell-based
[11] = target: Vascular endothelial growth factor receptor 1 (Homo sapiens) (UniProt P17948); test: Displacement of biotinylated-[…] from human VEGFR1 expressed in human DU145 cells; assay type: cell-based; settings: DU-145
A549 = test: Cytotoxicity against human A549 cells after 48 hrs by XTT method; assay type: functional, cell-based
In short: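 A549 lung carcinoma cells seeded at 4 × 10^3 per well in serum-free medium, with compound added. After 44 h incubation, XTT labeling reagent was added and cells were incubated a further 4 h, giving 48 h total. Formazan read at 490 nm against a 595 nm reference. Three independent experiments, each in triplicate, reported as mean ± SEM.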

Neuropilin-1 [12] = target: T1, Neuropilin-1; test: Displacement of […] from NRP1 b1 domain by cell-free assay

T1 sequence (O14786 whole entry): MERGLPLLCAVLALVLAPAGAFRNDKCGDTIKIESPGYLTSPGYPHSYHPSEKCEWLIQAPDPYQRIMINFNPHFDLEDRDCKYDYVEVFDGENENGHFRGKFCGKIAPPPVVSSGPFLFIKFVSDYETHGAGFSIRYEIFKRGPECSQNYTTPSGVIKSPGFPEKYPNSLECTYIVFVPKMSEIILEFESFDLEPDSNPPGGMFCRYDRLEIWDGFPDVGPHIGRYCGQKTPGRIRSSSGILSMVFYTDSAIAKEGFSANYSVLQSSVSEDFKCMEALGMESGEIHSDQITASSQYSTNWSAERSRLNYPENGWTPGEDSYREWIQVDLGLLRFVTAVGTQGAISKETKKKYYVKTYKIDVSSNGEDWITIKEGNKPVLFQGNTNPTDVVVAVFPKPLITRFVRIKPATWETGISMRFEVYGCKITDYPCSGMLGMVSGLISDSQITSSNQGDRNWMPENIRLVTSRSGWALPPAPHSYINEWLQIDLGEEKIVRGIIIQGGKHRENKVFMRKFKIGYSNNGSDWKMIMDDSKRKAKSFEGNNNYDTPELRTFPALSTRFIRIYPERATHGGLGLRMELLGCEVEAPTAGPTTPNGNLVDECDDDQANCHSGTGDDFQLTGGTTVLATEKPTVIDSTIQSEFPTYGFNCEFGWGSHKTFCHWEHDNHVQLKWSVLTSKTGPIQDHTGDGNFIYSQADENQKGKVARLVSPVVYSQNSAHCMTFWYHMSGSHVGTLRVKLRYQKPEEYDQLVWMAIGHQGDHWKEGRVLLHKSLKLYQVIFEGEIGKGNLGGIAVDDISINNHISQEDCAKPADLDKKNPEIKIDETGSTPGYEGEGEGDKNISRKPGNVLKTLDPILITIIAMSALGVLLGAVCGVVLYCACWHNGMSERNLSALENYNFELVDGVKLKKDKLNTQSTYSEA

Row | SMILES | Activity (Neuropilin-1 [1]) [%] | other results
1 | CN(c1ccsc1C(=O)N[C@@H](CCCNC(=N)N)C(=O)O)S(=O)(=O)c1ccc([N+](=O)[O-])cc1 | 42 | –
2 | N=C(N)NCCC[C@@H](NC(=O)c1sccc1NS(=O)(=O)c1ccc(N)cc1)C(=O)O | 36 | –
3 | N=C(N)NC(=O)CC[C@H](NC(=O)c1sccc1NS(=O)(=O)c1ccc([N+](=O)[O-])cc1)C(=O)O | 58 | –
4 | N=C(N)NCCC[C@H](NC(=O)c1sccc1S(=O)(=O)Nc1ccc(N)cc1)C(=O)O | 0 | –
5 | N=C(N)NCCC[C@H](NC(=O)c1sccc1NS(=O)(=O)c1ccccc1[N+](=O)[O-])C(=O)O | 100 | IC50 (Neuropilin-1 [2]): 9 µM
6 | N=C(N)NCCCC[C@H](NC(=O)c1sccc1NS(=O)(=O)c1ccc(N)cc1)C(=O)O | 20 | –
7 | N=C(N)NCCC[C@H](NC(=O)c1sccc1NS(=O)(=O)c1cccc(N)c1)C(=O)O | 84 | IC50 (Neuropilin-1 [2]): 14 µM
8 | N=C(N)NCCC[C@H](NC(=O)[C@H](Cc1ccccc1)NC(=O)[C@@H]1CCCN1C(=O)[C@@H](N)CCCCN)C(=O)O (H-KPFR-OH) | 63 | –
9 | N=C(N)NCCC[C@@H](CO)NC(=O)c1sccc1NS(=O)(=O)c1ccc2nsnc2c1 | 21 | –
10 | C/N=C(/NC)NCCC[C@H](NC(=O)c1sccc1NS(=O)(=O)c1ccc([N+](=O)[O-])cc1)C(=O)O | 12 | –
11 | C[C@H](NC(=O)[C@@H]1CCCN1C(=O)[C@@H](N)CCCCN)C(=O)N[C@@H](CCCCN)C(=O)O (H-KPAK-OH) | 22 | –
12 | N=C(N)NCCC[C@H](NC(=O)c1sccc1NS(=O)(=O)c1cccc2nsnc12)C(=O)O | 99 | Activity [3]: inactive; inhibition (HUVEC): Active; inhibition [4]: 34%; IC50 (Neuropilin-1 [5]): 3 µM; Activity [6]: inactive; inhibition [7]: Dose-dependent effect; Activity [8]: inactive; IC50 (Neuropilin-1 [9]): 23 µM; IC50 (Neuropilin-1 [2]): 8 µM; IC50 (Neuropilin-1 [10]): 7 µM; Activity [11]: inactive; Activity (A549): Active; IC50 (Neuropilin-1 [12]): 3 µM
13 | N=C(N)NCCC[C@H](NC(=O)c1sccc1NS(=O)(=O)c1ccc([N+](=O)[O-])cc1)C(=O)O (stereo in doubt; 46) [listing 1 of 2 here] | – | IC50 (Neuropilin-1 [2]; endothelial cell): 52 µM
14 | N=C(N)NCCC[C@H](NC(=O)c1sccc1NS(=O)(=O)c1ccc(N)cc1)C(=O)O | 78 | IC50 (Neuropilin-1 [2]): 13 µM
15 | NCCCC[C@H](NC(=O)c1sccc1NS(=O)(=O)c1ccc([N+](=O)[O-])cc1)C(=O)O | 20 | –
16 | N=C(N)NCCC[C@H](NC(=O)C1CCN(Cc2nc(O)nc(NCCCCN)n2)CC1)C(=O)O | 32 | –
17 | N=C(N)NCCC[C@H](NC(=O)c1cccc(-c2cccc(NC(=O)C3CCC(CN)CC3)c2)c1)C(=O)O (some centres undefined) | 49 | –
18 | Cc1nn(C)c(Cl)c1CNc1cccc(S(=O)(=O)Nc2ccsc2C(=O)N[C@@H](CCCNC(=N)N)C(=O)O)c1 | 88 | IC50 (Neuropilin-1 [2]): 6 µM
19 | Cc1nc(S(=O)(=O)Nc2ccsc2C(=O)N[C@@H](CCCNC(=N)N)C(=O)O)cn1C | 88 | IC50 (Neuropilin-1 [2]): 12 µM
20 | C[C@H](NC(=O)[C@@H]1CCCN1C(=O)[C@H](N)CCCCN)C(=O)N[C@@H](CCCNC(=N)N)C(=O)O | 51 | –
21 | N=C(N)NCCC[C@H](NC(=O)[C@@H]1CCCN1C(=O)[C@@H]1CCCN1C(=O)[C@@H](N)CCCCN)C(=O)O (H-KPPR-OH) | 96 | IC50 (Neuropilin-1 [2]): 14 µM
22 | C[C@H](NC(=O)[C@@H]1CCCN1C(=O)[C@@H](N)CCCCN)C(=O)N[C@@H](CCC(N)=O)C(=O)O (H-KPAQ-OH) | 19 | –
23 | N=C(N)NCCC[C@H](NC(=O)c1sccc1NS(=O)(=O)c1ccccc1N)C(=O)O | 95 | IC50 (Neuropilin-1 [2]): 17 µM

Row | SMILES | Activity (Neuropilin-1 [1]) [%] | other results
24 | N=C(N)NCCC[C@H](NC(=O)c1ccccc1NS(=O)(=O)c1ccc(N)cc1)C(=O)O | 70 | –
25 | N=C(N)NCCCC[C@@H](CC(=O)O)NC(=O)c1sccc1NS(=O)(=O)c1ccc2nsnc2c1 | 11 | –
26 | COC(=O)[C@H](CCCNC(=N)N)NC(=O)c1sccc1NS(=O)(=O)c1ccc([N+](=O)[O-])cc1 | 21 | –
27 | N=C(N)Nc1ccc(C[C@H](NC(=O)c2sccc2NS(=O)(=O)c2ccc(N)cc2)C(=O)O)cc1 | 13 | –
28 | N=C(NCCC[C@H](NC(=O)c1sccc1NS(=O)(=O)c1ccc([N+](=O)[O-])cc1)C(=O)O)N[N+](=O)[O-] | 3 | –
29 | C[C@H](NC(=O)[C@@H]1CCCN1C(=O)[C@@H](N)CCCCN)C(=O)N[C@H](CCCNC(=N)N)C(=O)O | 22 | –
30 | C[C@@H](NC(=O)[C@@H]1CCCN1C(=O)[C@@H](N)CCCCN)C(=O)N[C@@H](CCCNC(=N)N)C(=O)O | 36 | –
31 | O=c1[nH]cc(F)c(=O)[nH]1 [FLUOROURACIL] | – | IC50 (A549; A549, 48 h): 78 µM
32 | N=C(N)NCCC[C@H](NC(=O)c1sccc1NS(=O)(=O)c1cccc2nonc12)C(=O)O | 87 | IC50 (Neuropilin-1 [2]): 17 µM
33 | N=C(N)NCCC[C@H](NC(=O)c1sccc1NS(=O)(=O)c1ccc([N+](=O)[O-])cc1)C(=O)O (stereo in doubt; 38) [listing 1 of 2 here] | – | IC50 (Neuropilin-1 [2]): 52 µM
34 | N=C(N)NCCC[C@H](NC(=O)c1sccc1NS(=O)(=O)c1ccc2nsnc2c1)C(=O)NO | 59 | –
35 | N=C(N)NCCC[C@H](NC(=O)c1cccc(-c2cccc(NC(=O)CCCCCN)c2)c1)C(=O)O | 40 | –
36 | N=C(N)NCCC[C@H](NC(=O)C1CCN(Cc2cccc(NC(=O)CCCCCN)c2)CC1)C(=O)O | 35 | –
37 | N=C(N)NCCC[C@H](NC(=O)c1sccc1NS(=O)(=O)c1ccc(F)cc1F)C(=O)O | 79 | IC50 (Neuropilin-1 [2]): 33 µM
38 | N=C(N)NCCC[C@H](NC(=O)c1cccs1)C(=O)O | 28 | –
39 | C[C@H](NC(=O)[C@@H]1CCCN1C(=O)[C@@H](N)CCCCN)C(=O)N[C@@H](CCCNC(=N)N)C(=O)O | 83 | IC50 (Neuropilin-1 [2]): 30 µM
40 | CN(c1ccsc1C(=O)N[C@@H](CCCNC(=N)N)C(=O)O)S(=O)(=O)c1ccc(N)cc1 | 25 | –
41 | N=C(N)NCCC[C@H](NC(=O)c1sccc1NS(=O)(=O)c1ccc([N+](=O)[O-])cc1)C(=O)O (stereo in doubt; 38) [listing 2 of 2 here] | 75 | –
42 | Cc1oc(-c2ccc(NC(=O)CCCCN)cc2)cc1C(=O)N[C@@H](CCCNC(=N)N)C(=O)O | 31 | –
43 | N=C(N)NCCC[C@H](NC(=O)c1sccc1NS(=O)(=O)c1ccc([N+](=O)[O-])cc1)C(=O)O (stereo in doubt; 46) [listing 2 of 2 here] | 75 | –
44 | CC(=O)Nc1ccc(S(=O)(=O)Nc2ccsc2C(=O)N[C@@H](CCCNC(=N)N)C(=O)O)cc1 | 84 | IC50 (Neuropilin-1 [2]): 18 µM
45 | N=C(N)NCCC[C@H](NC(=O)c1ccccc1S(=O)(=O)C1CCNCC1)C(=O)O | 10 | –

Reference: ChEMBL document CHEMBL1155371, “Small molecule inhibitors of the neuropilin-1 vascular endothelial growth factor A (VEGF-A) interaction” (J Med Chem, 2010)
